The term MIC denotes the smallest concentration in the dilution series that meets the test's criterion for growth inhibition.

Test [1] has as its system Escherichia coli. Nature of the test: Bacteriostatic activity against Escherichia coli DM4100 in aerobic condition. It is filed as functional. The essentials:
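MIC from 10^4 to 10^5 cells/ml in liquid medium with serial twofold quinolone dilutions. Incubated at 37°C with shaking, 2-ml cultures, aerobic.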

Test [2] concerns Escherichia coli. The experiment in a line: Bacteriostatic activity against Escherichia coli DM4100 in anaerobic condition. The format is functional. A digest of the protocol: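 MIC from 10^4 to 10^5 cells/ml in liquid medium with serial twofold quinolone dilutions. Incubated at 37°C in sealed tubes after 20 min flushing with anaerobic gas (85% N2, 10% H2, 5% CO2).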
In test [3] the test system is Escherichia coli. Nature of the test: Bactericidal activity against Escherichia coli DM4100 in aerobic condition. It is filed as functional, organism-based. A digest of the protocol:
(§1)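 Mid-log cells grown aerobically at 37°C in liquid medium, split into 2-ml portions and given quinolone for 2 h with shaking in air. Chloramphenicol 20 µg/ml was added 10 min before quinolone for the chloramphenicol arm. Cells were diluted in ice-cold LB and plated on drug-free LB agar overnight at 37°C aerobically. Read-out is CFU relative to CFU at time of quinolone addition.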

In test [4] the test system is Escherichia coli. The experiment in a line: Bactericidal activity against Escherichia coli DM4100 in saline. It is filed as functional, organism-based.
Test [5] has as its system Escherichia coli. The experiment in a line: Bactericidal activity against Escherichia coli DM4100 in anaerobic condition. The format is functional, organism-based. A digest of the protocol:
(§2)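 Mid-log aerobic cultures at 37°C were split into 2-ml portions in sealed tubes flushed with anaerobic gas (85% N2, 10% H2, 5% CO2). After 20 min, anaerobic quinolone solution was added and incubation continued 2 h under gas flow. Cells were diluted in ice-cold LB, plated aerobically on drug-free LB agar overnight at 37°C. Survival is CFU relative to CFU at drug addition.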

The test system of test [6] is Escherichia coli. Nature of the test: Bactericidal activity against Escherichia coli DM4100 in the presence of chloramphenicol. The format is functional, organism-based. The essentials:
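Aerobically growing mid-log cells at 37°C received chloramphenicol to 20 µg/ml 10 min before the quinolone. Treatment ran 2 h. Cells were diluted in ice-cold LB and plated aerobically on drug-free LB agar overnight at 37°C. Survival is CFU relative to CFU at quinolone addition. Replicate experiments were run.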

Test [7] relates to Escherichia coli. The experiment in a line: Bactericidal activity in Escherichia coli KD1373 containing parC mutation in anerobic condition. The format is functional, organism-based. The essentials: as §2
In test [8] the test system is Escherichia coli. The experiment in a line: Bactericidal activity in Escherichia coli KD2750 containing gyrA resistant mutation in anerobic condition. It is filed as functional, organism-based. A digest of the protocol:
as §2

In test [9] the test system is Escherichia coli. The experiment in a line: Bactericidal activity in Escherichia coli KD2329 containing gyrA-parC mutation. The format is functional, organism-based. The essentials:
as §1

Test [10] relates to Escherichia coli. The experiment in a line: Bactericidal activity in Escherichia coli KD1373 containing parC resistance mutation in aerobic condition. The format is functional, organism-based. The essentials:
as §1

In test [11] the test system is Escherichia coli. Nature of the test: Bactericidal activity in Escherichia coli KD1373 containing parC resistance mutation in anaerobic condition. It is filed as functional, organism-based. A digest of the protocol:
as §2

Test [12] has as its system Escherichia coli. The experiment in a line: Bactericidal activity in Escherichia coli KD1373 containing parC resistance mutation in presence of chloramphenicol. It is filed as functional, organism-based. A digest of the protocol:
as §1

Test [13] relates to Escherichia coli. Nature of the test: Bactericidal activity in Escherichia coli KD2329 with gyrA-par C resistant mutation. It is filed as functional, organism-based. A digest of the protocol:
as §1

For test [14], the system named is Escherichia coli. The experiment in a line: Chromosome fragmentation in Escherichia coli DM4100 assessed as reduced lysate viscosity at 50 ug/ml after 2 hrs in aerobic condition. The format is functional, organism-based. A digest of the protocol:
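Exponential aerobic cells were treated 2 h with drug, then gently lysed with lysozyme and nonionic detergents at 20°C for 2–3 min. Lysate twofold dilutions received pancreatic RNase 20 µg/ml, were heated at 80°C for 2 min, chilled on ice and brought to 20°C. Viscosity was measured by capillary viscometry.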

Converted amounts (≈) assume the structure as drawn. The source made the active and inactive calls.

Regarding `CCn1cc(C(=O)O)c(=O)c2cc(F)c(N3CCNCC3)cc21` [NORFLOXACIN], the MIC against Escherichia coli [1] and in the test on Escherichia coli [2] was 0.075 mg/L (≈ 0.235 µM) throughout. The result in the test on Escherichia coli [3], in the test on Escherichia coli [4], with Escherichia coli [5], in the test with Escherichia coli [7] and in the test with Escherichia coli [8] was Active. The result in the test with Escherichia coli [6] and in the test with Escherichia coli [9] was inactive.

As to `CCN1CCN(c2c(F)cc3c(=O)c(C(=O)O)cn(C4CC4)c3c2OC)CC1`, the MIC against Escherichia coli [1] and in the test on Escherichia coli [2] was 0.08 mg/L (≈ 0.205 µM) each time. Besides, the result with Escherichia coli [3], in the test with Escherichia coli [5], in the test with Escherichia coli [6], in the test on Escherichia coli [10], in the test with Escherichia coli [11] and in the test with Escherichia coli [12] was Active. Also, the outcome with Escherichia coli [13] was inactive.

With `CCn1cc(C(=O)O)c(=O)c2ccc(C)nc21` [NALIDIXIC ACID], the MIC in the test on Escherichia coli [1] and against Escherichia coli [2] was 5 mg/L (≈ 21.5 µM) throughout. The result with Escherichia coli [3] and with Escherichia coli [14] was Active. The outcome with Escherichia coli [4], in the test with Escherichia coli [5] and with Escherichia coli [6] was inactive.

With `O=C(O)c1cn(C2CC2)c2cc(N3CCNCC3)c(F)cc2c1=O`, the outcome in the test on Escherichia coli [3], in the test with Escherichia coli [4], in the test on Escherichia coli [5] and in the test with Escherichia coli [6] was Active.
